Test results taken from article PMC3609949 (Journal of the American Chemical Society, 2013).
Where a SMILES comes first, the peptide text is derived from it. The star is where a group is joined. X1 = CC[C@@]1(OC(=O)CCCS*)C(=O)OCc2c1cc1n(c2=O)Cc2cc3ccccc3nc2-1

Assay: TEM imaging of self-assembled nanostructures in water
Assay type: physicochemical
Settings: 50 μM in water, stained with 2% uranyl acetate
How it was run: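 Negative-stain TEM using 2% aqueous uranyl acetate to enhance contrast. Most stained samples were imaged at 50 μM. Some other images were taken at 1 mM, and one panel is listed at both 50 μM and 100 μM. Filament widths are given as value ± spread.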

CC[C@H](C)[C@H](NC(=O)[C@H](CCC(N)=O)NC(=O)[C@@H](NC(=O)CNC(=O)[C@H](CSSCCCC(=O)O[C@]1(CC)C(=O)OCc2c1cc1n(c2=O)Cc2cc3ccccc3nc2-1)NC(C)=O)C(C)C)C(=O)N[C@H](C(=O)N[C@@H](Cc1ccc(O)cc1)C(=O)N[C@@H](CCCCN)C(=O)N[C@@H](CCCCN)C(N)=O)C(C)C [mCPT-buSS-Tau] (Ac-C(X1)GVQIVYKK-NH2; N-terminus and C-terminus assumed)
width of self-assembled filaments/nanotubes: 6.7 ± 1 nm
